Reference: ChEMBL document CHEMBL3232894, “Discovery of AMG 925, a FLT3 and CDK4 dual kinase inhibitor with preferential affinity for the activated state of FLT3” (J Med Chem, 2014)

Legend:
MOLM-13 [1] = assay: Antitumor activity against human MOLM13 cells xenografted in CrTac:NCR-Foxn1nu (NCR) nude mouse assessed as tumor growth inhibition at 150 mg/kg, po administered qd for 8 days; format: functional; settings: MOLM-13, 192 h, read-out: TGI
Summary of the method: (§1)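 Oral dosing once daily, day 5 to day 13, in NCR nude mice bearing established subcutaneous human MOLM13 AML xenografts, at 25, 50, 75 and 150 mg/kg against a vehicle group. Tumor growth inhibition read on day 14. AUC comes from terminal PK on plasma collected after the final dose.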

[2] = Volume of distribution at steady state in iv dosed dog; format: ADME, organism-based, Canis lupus familiaris; settings: in vivo, read-out: Vdss
Summary of the method: (§2)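 Intravenous and oral (gavage, solution) PK in rat, dog and cynomolgus monkey. The rat vehicle for both routes was water/acetate/tween at pH 4, 96/3/1 (v/v/v). Dog and monkey iv doses used 40% PG aqueous solution at pH 2, and their oral doses used 20% captisol aqueous solution.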

Mus musculus [3] = assay: Toxicity in CrTac:NCR-Foxn1nu (NCR) nude mouse xenografted with human MOLM13 cells assessed as body weight loss at 25 to 150 mg/kg, po administered qd for 8 days; format: organism-based, MOLM-13; set-up: dose 25-150 mg/kg, route oral; settings: in vivo, 192 h
Summary of the method: (§3)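 Body weight tracked throughout the 8-day once-daily oral study in NCR nude mice carrying MOLM13 xenografts. Doses were 25, 50, 75 and 150 mg/kg, with a vehicle control.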

[4] = Volume of distribution at steady state in iv dosed rat; format: ADME, organism-based; settings: in vivo, read-out: Vdss; summary of the method: as §2
[5] = Elimination half-life in iv dosed rat; format: ADME, organism-based; settings: in vivo, read-out: beta t1/2 (converted); summary of the method: as §2
Mus musculus [6] = assay: Toxicity in po dosed CrTac:NCR-Foxn1nu (NCR) nude mouse xenografted with human MOLM13 cells administered qd for 8 days; format: organism-based, MOLM-13; settings: in vivo, 192 h; summary of the method: as §3
[7] = target: Receptor-type tyrosine-protein kinase FLT3 (Homo sapiens, UniProt P36888, D835H); assay: Binding affinity to FLT3 D835H mutant (unknown origin)
MOLM-13 [8] = assay: Induction of apoptosis in human MOLM13 cells harboring FLT3 ITD mutant at 1 uM after 48 hrs by Annexin V/Sytox Green staining based flow cytometry; format: functional
Summary of the method: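 MOLM13, sorafenib-resistant MOLM13 and U937 cells were each exposed to compound at 1 μM for 48 h. Cells were then stained with Annexin V/Sytox Green and analysed by flow cytometry. Readout is apoptotic cells as a percentage of all cells analysed.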

[9] = target: Receptor-type tyrosine-protein kinase FLT3 (Homo sapiens, UniProt P36888, ITD); assay: Inhibition of FLT3 ITD mutant in human MOLM13 cells assessed as inhibition of STAT5 phosphorylation at Tyr694 after 24 hrs; format: cell-based, MOLM-13
[10] = Clearance in iv dosed rat; format: ADME, organism-based; settings: in vivo; summary of the method: as §2
[11] = target: T1, Receptor-type tyrosine-protein kinase FLT3 (Homo sapiens, UniProt P36888); assay: Inhibition of GST-fused human FLT3 cytoplasmic domain (amino acids 564 to 993) using Ulight-JAK1 as substrate after 1 hr by TR-FRET assay
T1 sequence (P36888 whole entry): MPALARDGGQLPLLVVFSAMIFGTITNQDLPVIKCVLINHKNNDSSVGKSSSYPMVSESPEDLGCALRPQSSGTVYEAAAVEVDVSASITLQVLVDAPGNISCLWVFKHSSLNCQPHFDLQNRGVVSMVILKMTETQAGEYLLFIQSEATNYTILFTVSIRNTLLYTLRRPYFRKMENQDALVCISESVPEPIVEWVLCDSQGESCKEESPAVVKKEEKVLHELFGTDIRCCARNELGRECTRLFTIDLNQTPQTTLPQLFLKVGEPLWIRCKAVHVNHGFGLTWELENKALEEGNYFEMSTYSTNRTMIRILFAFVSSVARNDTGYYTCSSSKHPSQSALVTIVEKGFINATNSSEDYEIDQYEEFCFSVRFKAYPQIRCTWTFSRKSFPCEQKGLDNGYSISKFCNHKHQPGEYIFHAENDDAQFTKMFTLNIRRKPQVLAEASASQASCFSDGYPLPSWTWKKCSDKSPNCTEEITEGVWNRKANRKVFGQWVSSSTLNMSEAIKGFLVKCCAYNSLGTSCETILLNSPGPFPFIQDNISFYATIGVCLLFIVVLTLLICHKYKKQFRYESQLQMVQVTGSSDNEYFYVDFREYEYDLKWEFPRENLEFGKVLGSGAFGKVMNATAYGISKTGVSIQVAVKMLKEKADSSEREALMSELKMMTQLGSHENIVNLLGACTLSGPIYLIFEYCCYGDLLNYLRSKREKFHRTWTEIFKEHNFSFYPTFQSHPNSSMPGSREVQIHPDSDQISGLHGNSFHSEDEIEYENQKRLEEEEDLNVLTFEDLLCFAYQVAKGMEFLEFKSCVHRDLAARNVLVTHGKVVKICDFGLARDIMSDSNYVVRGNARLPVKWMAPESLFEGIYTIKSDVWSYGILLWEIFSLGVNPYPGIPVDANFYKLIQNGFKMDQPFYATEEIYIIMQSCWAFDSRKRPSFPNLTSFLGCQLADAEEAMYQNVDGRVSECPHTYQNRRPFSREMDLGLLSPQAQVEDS

[12] = AUC in po dosed CrTac:NCR-Foxn1nu (NCR) nude mouse xenografted with human MOLM13 cells administered qd for 8 days; format: ADME, organism-based, MOLM-13; settings: in vivo; summary of the method: as §1
[13] = target: T1, Receptor-type tyrosine-protein kinase FLT3; assay: Binding affinity to wild type FLT3 (unknown origin)

Compound: C[C@H]1CC[C@H](n2c3cnccc3c3cnc(Nc4ccc5c(n4)CCN(C(=O)CO)C5)nc32)CC1
- inhibition in vivo at 150 mg/kg (MOLM-13 [1]): 100%
- Vd [2]: 2.6 L/kg
- Activity (Mus musculus [3]): 10%
- Vd [4]: 1.8 L/kg
- half-life [5]: 5.5 h
- Activity (Mus musculus [6]): Non-toxic
- Kd [7]: 1 nM
- Activity (MOLM-13 [8]): 82.3%
- IC50 [9]: 5 nM
- clearance [10]: 6.5 mL/min/kg
- IC50 [11]: 1 nM
- AUC at 192 h [12]: 28 µM·h
- Kd [13]: 4 nM
